Data taken from PMC2219267 (The Journal of General Physiology, 1996).
Each block holds one molecule with its values, some of them ahead of it.

Experiments:
band 3 [1] = biological target: T1, band 3 (Homo sapiens, UniProt P02730); assay: 36Cl exchange flux inhibition in red blood cells, Dixon plots; format: cell-based
T1 sequence (P02730 1-911): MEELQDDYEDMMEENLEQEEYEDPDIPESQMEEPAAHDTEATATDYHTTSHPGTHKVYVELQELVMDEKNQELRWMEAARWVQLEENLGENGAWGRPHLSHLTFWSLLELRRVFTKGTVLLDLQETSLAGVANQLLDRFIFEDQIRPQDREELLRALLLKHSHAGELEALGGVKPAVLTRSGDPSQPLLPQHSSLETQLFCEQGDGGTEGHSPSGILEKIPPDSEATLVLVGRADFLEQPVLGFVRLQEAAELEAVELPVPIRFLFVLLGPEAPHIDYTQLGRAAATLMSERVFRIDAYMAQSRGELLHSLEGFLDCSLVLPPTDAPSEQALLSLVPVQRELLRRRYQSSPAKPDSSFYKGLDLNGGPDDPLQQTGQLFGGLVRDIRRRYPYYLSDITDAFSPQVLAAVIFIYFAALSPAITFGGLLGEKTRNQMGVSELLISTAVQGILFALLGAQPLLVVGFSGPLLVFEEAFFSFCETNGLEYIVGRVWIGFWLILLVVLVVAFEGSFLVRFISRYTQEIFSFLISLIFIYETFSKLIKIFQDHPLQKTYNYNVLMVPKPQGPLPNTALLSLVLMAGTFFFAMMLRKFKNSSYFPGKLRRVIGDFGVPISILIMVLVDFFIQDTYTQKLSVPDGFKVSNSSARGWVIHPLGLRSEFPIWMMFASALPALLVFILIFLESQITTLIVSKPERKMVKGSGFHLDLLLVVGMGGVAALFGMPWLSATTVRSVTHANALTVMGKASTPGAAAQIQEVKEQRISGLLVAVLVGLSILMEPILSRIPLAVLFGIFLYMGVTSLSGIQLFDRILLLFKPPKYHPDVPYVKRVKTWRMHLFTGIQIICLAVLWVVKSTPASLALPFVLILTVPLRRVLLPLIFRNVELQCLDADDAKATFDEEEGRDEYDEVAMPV

band 3 [2] = biological target: T1, band 3; assay: 125I iodide influx into red blood cells; format: cell-based
How it was run: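 Heparinised human blood was washed three times in 150 KH (150 mM KCl, 24 mM sucrose, 20 mM Hepes, pH 7.2 at 0°C), with white cells aspirated, then held at 50% hematocrit. DIDS-treated cells received a 2 mM DIDS stock. Media mixed sucrose, KCl and KI with 5 mM buffer. Above pHo 11, cells were nystatin-loaded to 300 mM Cl-, and CAPS-buffered media were used.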

effect of buffer on anion transport or on KoI (band 3 [1]; pHo ~12, compared with data obtained without buffer): does not show any inhibitory effects
SMILES: O=S(=O)(O)CCCNC1CCCCC1 [CAPS, 3-[cyclohexylamino]-l-propanesulfonic acid]

I- influx in DIDS-treated cells as % of value in control cells (band 3 [2]; all pH except 11.5): less than 10%
DIDS-insensitive I- flux as % of control flux (band 3 [2]; pH 11.5, very scattered values): up to 25%
SMILES: O=S(=O)(O)c1cc(N=C=S)ccc1C=Cc1ccc(N=C=S)cc1S(=O)(=O)O [DIDS, 4,4'-diisothiocyano-stilbene-2,2'-disulfonate]

type of inhibition of Cl- flux (Lineweaver-Burk plot) (band 3 [1]; 24 mM citrate, pHo 6.8, sucrose replacing Cl-): mixed inhibition
y intercept of Dixon slope vs 1/[Clo] (citrate) (band 3 [1]; pHo 6.8): 0.00017 kg Hb·s·mmol-1·mM-1
y intercept of Dixon slope vs 1/[Clo] (citrate) (band 3 [1]; pHo 8.0): 0.0001 kg Hb·s·mmol-1·mM-1
SMILES: O=C(O)CC(O)(CC(=O)O)C(=O)O [citrate]
